This note sets out measurements from ChEMBL document CHEMBL1129030, “Potent, selective, orally active 3-oxo-1,4-benzodiazepine GPIIb/IIIa integrin antagonists” (J Med Chem, 1996).

Experiment [1] is filed under the species Canis familiaris. Briefly: Duration for maximal inhibition of platelet aggregation in canine. It is filed as functional, Canis lupus familiaris. The method in brief:
(§1)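 Conscious dogs dosed either by intravenous bolus or by short intraduodenal infusion through a catheter, at 0.3–3 mg/kg. Blood was drawn serially for up to 390 min. Platelet aggregation was measured ex vivo in collagen-stimulated canine whole blood. The readouts were maximal % inhibition, time to maximal inhibition, duration of maximal inhibition, and % inhibition at 390 min.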

For experiment [2], the species on record is Canis familiaris. Nature of the experiment: Time required for maximal inhibition of platelet aggregation in canine. It counts as functional, Canis lupus familiaris. A digest of the protocol: as §1
Experiment [3] has as its system Canis familiaris. Briefly: Ex vivo inhibition of platelet aggregation in canine whole blood/collagen at a dose of 3 mg/kg after i.d. administration; range is 90-100. It counts as functional. The note with it: Canis lupus familiaris, route intraduodenal. A digest of the protocol: as §1
The species named for experiment [4] is Homo sapiens. Nature of the experiment: In vitro Inhibitory activity against patelet aggregation in human platelet-rich plasma induced by ADP. It counts as functional.
The test system of experiment [5] is Canis familiaris. Nature of the experiment: Ex vivo inhibition of platelet aggregation in canine whole blood/collagen at a dose of 0.3 mg/kg after i.d. administration at 390 min. Particulars: Canis lupus familiaris, 6.5 h, route intraduodenal. It counts as functional. The method in brief: as §1
For experiment [6], the system named is Canis familiaris. Briefly: Ex vivo inhibition of platelet aggregation in canine whole blood/collagen at a dose of 0.3 mg/kg after i.v. administration at 390 min. It is filed as functional. The note with it: Canis lupus familiaris, 6.5 h, route intravenous. The method in brief: as §1
Experiment [7] addresses Integrin alpha-IIb/beta-3 (Homo sapiens, UniProt P05106+P08514). Nature of the experiment: Inhibition of binding to purified integrin alphaIIb-beta3 of human platelets.
The subject of experiment [8] is Canis familiaris. Nature of the experiment: Ex vivo inhibition of platelet aggregation in canine whole blood/collagen at a dose of 0.3 mg/kg after i.v. administration; range is 90-100. It is filed as functional. Particulars: Canis lupus familiaris, route intravenous. A digest of the protocol: as §1
The subject of experiment [9] is Canis familiaris. Nature of the experiment: Ex vivo inhibition of platelet aggregation in canine whole blood/collagen at a dose of 0.3 mg/kg after i.d. administration; […]. It counts as functional. Particulars: Canis lupus familiaris, route intraduodenal. A digest of the protocol:
as §1

Values joined by “and” are separate entries in the source; they are usually repeats but may differ in a detail not shown here. Equal entries are not always repeated.

Integrin alpha-IIb/beta-3, sequence (P05106 27-788 limits assumed): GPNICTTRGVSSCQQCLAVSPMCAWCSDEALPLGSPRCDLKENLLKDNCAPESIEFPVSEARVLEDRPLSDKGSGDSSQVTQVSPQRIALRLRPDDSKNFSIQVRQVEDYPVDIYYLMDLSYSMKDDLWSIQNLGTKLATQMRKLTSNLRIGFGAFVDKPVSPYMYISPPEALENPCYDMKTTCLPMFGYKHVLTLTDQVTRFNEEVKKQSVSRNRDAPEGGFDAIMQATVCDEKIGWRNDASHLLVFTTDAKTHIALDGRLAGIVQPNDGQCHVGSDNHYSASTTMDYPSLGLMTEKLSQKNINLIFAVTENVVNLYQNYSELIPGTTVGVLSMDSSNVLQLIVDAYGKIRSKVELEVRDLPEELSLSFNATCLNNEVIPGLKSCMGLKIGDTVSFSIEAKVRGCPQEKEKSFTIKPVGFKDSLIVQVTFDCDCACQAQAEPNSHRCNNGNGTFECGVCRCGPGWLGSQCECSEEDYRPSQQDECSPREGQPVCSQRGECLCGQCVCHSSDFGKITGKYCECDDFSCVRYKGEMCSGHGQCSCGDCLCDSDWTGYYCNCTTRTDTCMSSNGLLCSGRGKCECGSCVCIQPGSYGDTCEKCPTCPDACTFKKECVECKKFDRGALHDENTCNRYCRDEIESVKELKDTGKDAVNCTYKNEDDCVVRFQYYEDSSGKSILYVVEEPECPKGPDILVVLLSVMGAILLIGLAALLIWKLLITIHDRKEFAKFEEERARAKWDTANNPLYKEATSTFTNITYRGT
Integrin alpha-IIb/beta-3, sequence (P08514 32-887 limits assumed): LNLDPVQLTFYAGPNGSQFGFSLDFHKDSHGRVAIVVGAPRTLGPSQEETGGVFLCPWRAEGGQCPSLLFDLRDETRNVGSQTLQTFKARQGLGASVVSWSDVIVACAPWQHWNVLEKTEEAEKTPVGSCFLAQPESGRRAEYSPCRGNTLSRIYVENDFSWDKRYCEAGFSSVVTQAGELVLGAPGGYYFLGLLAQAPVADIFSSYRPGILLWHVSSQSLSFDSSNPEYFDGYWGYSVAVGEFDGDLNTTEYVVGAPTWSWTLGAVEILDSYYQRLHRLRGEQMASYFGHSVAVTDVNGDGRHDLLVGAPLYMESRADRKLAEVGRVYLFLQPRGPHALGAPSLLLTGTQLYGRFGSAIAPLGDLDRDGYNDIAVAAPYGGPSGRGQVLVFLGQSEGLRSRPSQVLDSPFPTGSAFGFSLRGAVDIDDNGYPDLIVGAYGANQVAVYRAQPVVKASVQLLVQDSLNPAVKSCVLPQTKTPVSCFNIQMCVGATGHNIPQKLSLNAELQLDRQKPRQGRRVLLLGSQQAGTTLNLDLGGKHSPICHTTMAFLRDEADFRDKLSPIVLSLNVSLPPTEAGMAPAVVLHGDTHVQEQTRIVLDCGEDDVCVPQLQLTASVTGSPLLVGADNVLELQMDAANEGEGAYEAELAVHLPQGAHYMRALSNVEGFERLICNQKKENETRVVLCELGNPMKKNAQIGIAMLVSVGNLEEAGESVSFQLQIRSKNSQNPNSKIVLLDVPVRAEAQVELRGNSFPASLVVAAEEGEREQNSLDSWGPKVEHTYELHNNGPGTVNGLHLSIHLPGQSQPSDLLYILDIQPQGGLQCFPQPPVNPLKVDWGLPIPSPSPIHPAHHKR
Integrin alpha-IIb/beta-3, sequence (P08514 891-1039 limits assumed): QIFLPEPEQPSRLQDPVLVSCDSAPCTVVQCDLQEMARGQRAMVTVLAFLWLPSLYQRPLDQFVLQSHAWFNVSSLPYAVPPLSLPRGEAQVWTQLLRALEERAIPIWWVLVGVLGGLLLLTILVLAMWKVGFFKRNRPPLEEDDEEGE

For `CN1Cc2cc(C(=O)N3CCC(C4CCNCC4)CC3)ccc2NC(CC(=O)O)C1=O` (configuration not stated), the Duration in experiment [1] is 240 min. Besides, the Time in experiment [2] was 5 min and 10 min. For the same compound, at 3 mg/kg the inhibition in vivo in experiment [3] was 90%. The IC50 in [4] came out at 106 nM. Moreover, the inhibition in vivo at 0.3 mg/kg in experiment [5] was 60%; in experiment [6], 50%; in experiment [8], 90%. The compound further yielded an inhibition constant (Ki) in experiment [7] of 4 nM.

As for `O=C(O)CC1Nc2ccc(C(=O)N3CCC(C4CCNCC4)CC3)cc2CN(CCc2ccccc2)C1=O` (configuration not stated), in experiment [1], the Duration turned out to be 140 min. In addition, in experiment [2], the Time is 10 min and 30 min. Moreover, half-maximal inhibition in experiment [4] (IC50) was put at 20 nM. Besides, the inhibition in vivo at 0.3 mg/kg in experiment [9] stood at 70%; in experiment [8], 90%. This compound displayed a Ki in experiment [7] of 1.5 nM.

The compound `CN(CCCC1CCNCC1)C(=O)c1ccc2c(c1)CN(CCc1ccccc1)C(=O)C(CC(=O)O)N2` (configuration not stated) had a half-inhibitory concentration (IC50) in [4] of 60 nM. For the same compound, the affinity in [7], expressed as Ki, was 8 nM.

Regarding `N=C(N)c1ccc(NC(=O)c2ccc3c(c2)NC(CC(=O)O)C(=O)N(CCc2ccccc2)C3)cc1` (configuration not stated), the affinity in experiment [7], expressed as Ki, was 2.8 nM.

`N=C(N)c1cccc(NC(=O)c2ccc3c(c2)CN(CCc2ccccc2)C(=O)C(CC(=O)O)N3)c1` (configuration not stated) came in with a half-inhibitory concentration (IC50) in experiment [4] of 380 nM. In addition, in [7], the affinity corresponds to a Ki of 26 nM.

Compound `CN(C(=O)c1ccc2c(c1)NC(CC(=O)O)C(=O)N(CCc1ccccc1)C2)c1ccc(C(=N)N)cc1` (configuration not stated) came in with an IC50 in experiment [4] of 65 nM. The same compound returned a Ki in experiment [7] of 1.6 nM.

`CN1C(=O)c2ccccc2SSc2ccccc2NC(=O)[C@H](CC(=O)O)NC(=O)CNC(=O)[C@@H]1CCCN=C(N)N` [SKF-107260] came in with a concentration for half-maximal inhibition (IC50) in experiment [4] of 57 nM.

A word on the inhibition in vivo: it is the share of the control response that was lost under treatment. High values mean strong suppression, low ones little suppression. A word on the IC50: it is the concentration that inhibits the measured activity by half. As a reminder, the Ki is the dissociation constant of the complex between target and ligand, obtained from inhibition or displacement. Low readings indicate tighter binding, high ones weaker binding.
